Experimental findings from PMC3322254 (Biochemical Pharmacology, 2012) are described below.

The target in assay [1] is T1, hA3AR (Homo sapiens, UniProt P0DMS8).
T1 sequence (P0DMS8 1-318): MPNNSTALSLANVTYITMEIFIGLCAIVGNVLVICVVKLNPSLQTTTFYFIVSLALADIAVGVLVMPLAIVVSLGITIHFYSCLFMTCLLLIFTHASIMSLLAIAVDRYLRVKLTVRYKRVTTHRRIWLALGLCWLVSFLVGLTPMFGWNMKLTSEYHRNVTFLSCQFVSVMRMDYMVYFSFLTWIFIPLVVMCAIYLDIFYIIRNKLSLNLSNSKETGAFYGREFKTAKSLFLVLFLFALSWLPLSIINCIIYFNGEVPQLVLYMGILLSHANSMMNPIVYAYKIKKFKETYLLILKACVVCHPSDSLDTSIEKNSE
Kind of assay: Fluorescent ligand binding. An outline of the steps: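 hA3AR-CHO cells were incubated in medium at 37 °C, 5% CO2. Preliminary screen: 1 h with conjugates at 1.5–20 μM or tracer at 10 nM. Saturation: tracer 2.5–250 nM for 1 h. Kinetics: 10 nM tracer, read from 5 min to 3 h, with dissociation started at 90 min by 10 μM non-fluorescent A3AR antagonist. Cells were EDTA-detached and read by flow cytometry; MFI was corrected for autofluorescence and converted to MESF using bead calibration.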

Assay [2] concerns the target T1, hA3AR. In words: Radioligand membrane binding assay with [125I]I-AB-MECA. In short, it runs like this: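 Membranes came from CHO (hA1, hA3) or HEK293 (hA2A) cells, homogenized in 50 mM Tris-HCl pH 7.5 with 10 mM MgCl2, pelleted at 20,000 × g and stored at −80 °C with 3 units/ml adenosine deaminase. Protein was measured by Bradford. […] Ki values were obtained at each subtype.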

In assay [3] the target is A2AAR (Homo sapiens, UniProt P29274). In words: FCM binding of MRS5449 to HEK cells expressing the A2AAR. An outline of the steps:
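Stably transfected lines grew in DMEM/F12 (1:1) with 10% FBS, 2 mM L-glutamine and penicillin/streptomycin: A1AR CHO cells under 500 μg/ml hygromycin B, A2AAR HEK293 cells under 800 μg/ml G418. Cells were seeded about 400,000/well and grown 24 h at 37 °C, 5% CO2. At about 80% confluency the medium was refreshed and the fluorescent tracer added. Cells were then washed, detached with 0.2% EDTA and read by flow cytometry (488 nm excitation), with autofluorescence subtracted.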

Sequence of A2AAR (P29274 whole entry): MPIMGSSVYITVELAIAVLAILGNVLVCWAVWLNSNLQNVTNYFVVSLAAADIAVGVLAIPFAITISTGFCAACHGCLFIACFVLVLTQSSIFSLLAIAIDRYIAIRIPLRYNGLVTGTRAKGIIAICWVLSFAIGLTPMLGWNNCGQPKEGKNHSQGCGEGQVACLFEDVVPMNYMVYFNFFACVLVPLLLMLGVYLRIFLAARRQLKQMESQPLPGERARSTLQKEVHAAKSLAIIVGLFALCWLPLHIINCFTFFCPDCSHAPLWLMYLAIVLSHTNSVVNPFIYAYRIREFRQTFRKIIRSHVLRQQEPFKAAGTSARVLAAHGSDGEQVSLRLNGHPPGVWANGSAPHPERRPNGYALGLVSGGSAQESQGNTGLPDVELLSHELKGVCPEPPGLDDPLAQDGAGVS

Turning to `N=c1ccc2c(-c3ccc(C(=O)NCCCCCCn4cc(CCCC(=O)Nc5nc6ccc(Cl)cc6c6nc(-c7ccco7)nn56)nn4)cc3C(=O)O)c3ccc(N)c(S(=O)(=O)O)c3oc-2c1S(=O)(=O)O` [Compound 9, 2-(6-Amino-3-iminio-4,5-disulfonato-3H-xanthen-9-yl)-5-((6-(4-(4-((9-chloro-2-(furan-2-yl)-[1,2,4]triazolo[1,5-c]quinazolin-5-yl)amino)-4-oxobutyl)-1H-1,2,3-triazol-1-yl)hexyl)carbamoyl)benzoate], the “Nonspecific binding, % of total binding” value in assay [1] (10 nM MRS5449, in presence of 10 μM MRS1220 or 10 μM Cl-IB-MECA or in control CHO cells) is “less than 1%”. Also, the “fluorescence emission (MFI) of cell-bound ligand” value in assay [1] (preliminary FCM, 1 h, 37 °C, 1.5-20 μM for 1-6, 10 nM MRS5449) is reported as “sufficiently high MFI”. In assay [2] (read-out: A3 Ki, CHO cells stably expressing hA3AR, agonist radioligand [125I]I-AB-MECA), the Ki is 6.4 ± 2.5 nM. Besides, the “selectivity for the A3AR” value in assay [2] (versus hA1 and hA2AARs, from radioligand Ki values) was “over 10 fold”. Further, the “binding compared with the binding to the A3AR (expressed as 100%)” value in assay [3] is 0.5%.
